CHOP UPR activ: activators of apoptotic CHOP UPR arm, primary screen, cell-based, CHO-CHOP luciferase reporter, luminescence, uHTS. UPR activation; percent of tunicamycin response over DMSO baseline. AID 449763, 2010. hit rate 0.34% among 330,000. activation, % at 10 µM;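 active = at 10 µM dose, activation of 40% or more, normalized to positive control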;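 note: 100% = tunicamycin at 10 µg/mL and 0% = DMSO alone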
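Material: CHO-CHOP cells, stable luciferase reporter of PERK-eIF2a-CHOP signalling; quantity: 500 reporter cells seeded per well; buffer or medium: F12 medium containing 10% fetal bovine serum; compound: one dose, 10 µM in 0.5% DMSO; incubation: 6 h compound treatment, 37 °C; measured by: Steady-Glo luciferase luminescence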
XBP1 UPR activ: activators of adaptive XBP1 UPR arm, primary screen, cell-based, CHO-XBP1 luciferase reporter, luminescence, uHTS | activation, % at 20 µM | hit rate 0.33% among 330,000 | IRE1-XBP1 UPR activation; percent of tunicamycin response, DMSO as zero | AID 463104, 2010;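 active = versus positive control, 20 µM dose yields 30% or more activation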;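 note: 100% = tunicamycin at 10 µg/mL and 0% = DMSO only wells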
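Material: IRE1-XBP1 luciferase reporter CHO line / Quantity: one thousand reporter cells per well / Buffer or medium: F12 with 10% serum / Compound: 20 µM single concentration, DMSO 1% / Times: 6 h treatment, 37 °C / Detection: Steady-Glo luciferase glow luminescence, 10 min after reagent addition / Benchmarks: tunicamycin high, DMSO low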
CHOP inh: inhibitors of CHOP promoter induction, primary screen, cell-based, unfolded protein response, luciferase reporter; hit rate 3.8% among 220,000; AID 2732, 2010; inhibition, % at 10 µM; CHO-K1 CHOP-promoter luciferase, tunicamycin-induced, 15-18 h;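 active = compounds that reduced the stress-induced luciferase reporter signal by more than about 70% of percent inhibition, limit read from the data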;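 note: 0% = tunicamycin plus vehicle and 100% = wells without tunicamycin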
TLR9-MyD88 inh: inhibitors of TLR9-MyD88 association in cells, primary screen, cell-based, CHO, BLA complementation, fluorescence. Toll-like receptor 9 (Homo sapiens) + Myeloid differentiation primary response protein …. CCF4 FRET ratio. inhibition, % at 4.98 µM. hit rate 0.21% among 340,000;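 active = inhibition above the mean over all tested compounds plus 3 SD, cut at about 21% in these data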;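 note: 0% = DMSO only wells and 100% = clavulanate BLA inhibitor control wells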
Target sequence (Q99836 whole entry, looked up): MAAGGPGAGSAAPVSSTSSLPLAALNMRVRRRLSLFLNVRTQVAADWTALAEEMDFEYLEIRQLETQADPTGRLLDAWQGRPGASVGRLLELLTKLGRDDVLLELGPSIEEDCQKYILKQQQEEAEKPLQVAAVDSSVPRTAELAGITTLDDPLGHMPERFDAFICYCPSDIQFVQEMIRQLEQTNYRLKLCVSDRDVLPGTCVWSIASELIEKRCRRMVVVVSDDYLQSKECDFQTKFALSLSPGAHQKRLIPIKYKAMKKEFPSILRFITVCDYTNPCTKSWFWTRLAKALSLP
Target sequence (Q9NR96 whole entry, looked up): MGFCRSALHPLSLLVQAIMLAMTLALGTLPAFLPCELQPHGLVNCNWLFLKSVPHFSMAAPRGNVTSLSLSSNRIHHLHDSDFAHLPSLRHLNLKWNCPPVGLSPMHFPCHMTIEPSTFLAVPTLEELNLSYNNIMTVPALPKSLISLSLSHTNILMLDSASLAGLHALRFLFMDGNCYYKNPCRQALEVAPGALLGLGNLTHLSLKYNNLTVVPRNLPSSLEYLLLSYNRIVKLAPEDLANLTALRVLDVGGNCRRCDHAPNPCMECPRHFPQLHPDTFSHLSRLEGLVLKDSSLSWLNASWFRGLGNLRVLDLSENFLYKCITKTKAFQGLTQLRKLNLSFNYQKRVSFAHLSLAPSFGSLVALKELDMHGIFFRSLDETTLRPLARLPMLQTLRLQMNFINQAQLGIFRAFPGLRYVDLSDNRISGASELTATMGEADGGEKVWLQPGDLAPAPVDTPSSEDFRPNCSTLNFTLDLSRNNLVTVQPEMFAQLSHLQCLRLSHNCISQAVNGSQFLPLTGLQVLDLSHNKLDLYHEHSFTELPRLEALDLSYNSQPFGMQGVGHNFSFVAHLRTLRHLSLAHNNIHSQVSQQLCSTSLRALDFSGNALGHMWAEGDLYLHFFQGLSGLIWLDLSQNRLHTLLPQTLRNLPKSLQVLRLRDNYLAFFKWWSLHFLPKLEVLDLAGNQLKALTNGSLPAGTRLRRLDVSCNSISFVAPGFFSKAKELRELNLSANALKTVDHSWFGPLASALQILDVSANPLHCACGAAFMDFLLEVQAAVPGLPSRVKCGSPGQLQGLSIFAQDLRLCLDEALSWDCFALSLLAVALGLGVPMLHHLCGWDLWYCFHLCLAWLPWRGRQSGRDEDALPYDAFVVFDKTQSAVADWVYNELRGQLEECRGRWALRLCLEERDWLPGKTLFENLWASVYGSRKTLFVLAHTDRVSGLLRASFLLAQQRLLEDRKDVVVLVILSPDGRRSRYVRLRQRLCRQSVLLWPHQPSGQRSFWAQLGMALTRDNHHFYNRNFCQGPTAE
TLR4-MyD88 BLA: inhibitors of TLR4-MyD88 association in cells, primary screen, cell-based, HeLa CL3-4, BLA complementation, FRET ratio; hit rate 0.18% among 200,000; HeLa CL3-4 TLR4/MyD88 BLA complementation; inhibition, % at 8.4 µM; AID 861, 2007; Toll-like receptor 4 (Homo sapiens) + Myeloid differentiation primary response protein …; in the data active = inhibition above about 25%;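 note: 0% = vehicle and 100% = reference inhibitor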
NOD2 RIPK2 PPI: NOD2-RIPK2 binding disruptors in cells, primary screen, fluorescence, CHO cells, BLA complementation | hit rate 0.38% among 360,000 | CCF4 ratio | inhibition, % at 4.98 µM | AID 624267, 2012; in the data active = inhibition above about 21%;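 note: 0% = vehicle only and 100% = reference blocker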
NOD2 RIPK2 conf: NOD2-RIPK2 binding disruptors, retest, confirmation, fluorescence, CHO cells, BLA complementation, triplicate; shares compounds with NOD2 RIPK2 PPI; CCF4 FRET; inhibition, % at 4.98 µM; hit rate 70% among 1,200; AID 624370, 2012;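 active = mean inhibition across replicates above a set limit taken from the earlier primary screen, cut at about 21% in these data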;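 note: 0% = DMSO-only wells and the high end = clavulanate BLA-blocked wells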
NOD2 BLA counter: NOD2-RIPK2 counterscreen BLA reporter activity; inhibition, % at 4.98 µM; CHO BLA reporter, CCF4 FRET ratio; hit rate 57% among 1,200; shares compounds with NOD2 RIPK2 PPI; AID 624371;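 active = mean inhibition above the low-control mean inhibition plus three low-control SD, cut at about 11% in these data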;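 note: 0% = DMSO only wells and 100% = clavulanate high control wells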
* hit, by the source's call; · = no result given. Many of the other results were omitted from the sample, so hits are more common in it than they were.

SMILES | CHOP UPR activ | XBP1 UPR activ | CHOP inh | TLR9-MyD88 inh | TLR4-MyD88 BLA | NOD2 RIPK2 PPI | NOD2 RIPK2 conf | NOD2 BLA counter
CC(C)c1ccc(Nc2nc(Cl)nc(NCCO)n2)cc1 | 1 | -1 | · | -1 | · | -14 | · | ·
OCCNCc1cc(Br)ccc1OCc1ccc(Cl)cc1 | 0 | -1 | 48 | -5 | 19 | -4 | · | ·
CN(C)S(=O)(=O)n1cnc(-c2ccccc2)c1-c1ccccc1 | 1 | -1 | 42 | -4 | -2 | 35* | 2 | -2
O=C(NC(c1ccc(Cl)cc1)c1cnccn1)C1CCN(CCCc2ccccc2)CC1 (configuration not stated) | · | · | · | · | · | -3 | · | ·
N/C(=N\OC(=O)c1ccccc1)C(C(=O)NOC(=O)c1ccccc1)C1CCCCC1 (configuration not stated) | · | · | · | 6 | · | 7 | · | ·
N#CC(=C1C=CC(=NO)C(Cl)=C1)c1ccccc1 | · | · | · | · | · | 32* | 39* | 14*
FC(F)(F)c1cnc2c(c1)Nc1ccccc1S2 | 1 | -4 | 44 | 10 | -2 | 22* | 9 | 5
NC(=O)CSc1nc2ccccc2c(=O)n1Cc1ccco1 | -1 | -4 | 5 | -2 | 1 | -9 | · | ·
COc1ccc(N2C(=O)CCC(C(=O)N3CCN(c4ccccn4)CC3)C2c2ccc(F)cc2)cc1 (configuration not stated) | 1 | -2 | 8 | 1 | 9 | 0 | · | ·
CC(C)(C)NC(=S)N/N=C\c1ccc(-c2ccc([N+](=O)[O-])cc2)o1 | 3 | 2 | -4 | · | · | 43* | 81* | 83*
CCCCC(c1nc2ccccc2[nH]1)n1c(=O)c(-c2ccccc2)nc2cc(C)c(C)cc21 (configuration not stated) | · | · | · | · | · | -8 | · | ·
CCCCCNC(=O)C(c1ccc(-c2ccccc2)cc1)n1c(=O)c(-c2cc3ccccc3[nH]2)nc2ccccc21 (configuration not stated) | · | · | · | · | · | 25* | 37* | 64*
N#Cc1ccc(Cl)cc1NC(=O)CN1C(=O)C(=O)N(CCC2=CCCCC2)C1=O | · | · | · | -10 | · | -4 | · | ·
Cn1cnc([N+](=O)[O-])c1S(=O)(=O)Oc1ccc(Cl)cc1 | · | · | · | 2 | · | 21* | 47* | -1
O=C(O)CCC(=O)OCCN(Cc1ccc(Oc2ccc([N+](=O)[O-])cc2)cc1)C(=O)C(Cl)Cl | · | · | · | 1 | · | -10 | · | ·
CCOc1cc(/C=N/NC(=O)C(N)=O)cc(Br)c1O | -2 | -2 | 22 | 0 | 4 | 7 | · | ·
CCN(CC(N)=O)S(=O)(=O)c1ccc(F)cc1 | 0 | -3 | 10 | 10 | -11 | 2 | · | ·
Cc1c(Cl)sn(-c2ccc(Cl)cc2)c1=O | -1 | -10 | 95* | 4 | 24 | 29* | 89* | 28*
O=C(CNC(=O)c1cccc([N+](=O)[O-])c1)OCCCC(=O)c1ccc(F)cc1 | 0 | -2 | · | -1 | · | 26* | -8 | -4
CC(C)c1nc2sc3ccccc3c(=O)c2c(=O)n1Cc1ccccc1 | 0 | -2 | 11 | -1 | · | -6 | · | ·
COc1ccc(C(O)c2nc(-c3ccoc3)cs2)cc1 (configuration not stated) | · | · | · | · | · | 3 | · | ·
CCN1C(=O)c2cccc3c(S(=O)(=O)N4CCC(C)CC4)ccc1c23 | 1 | -1 | · | 18 | · | 23* | 22* | 25*
COc1ccc(CN(C)[C@H]2C[C@H]3c4[nH]c5ccccc5c4CCN3C[C@H]2[C@H](C)O)cc1 | · | · | · | -2 | · | 8 | · | ·
